From ChEMBL document CHEMBL3085774, “Design of novel potent inhibitors of human uridine phosphorylase-1: synthesis, inhibition studies, thermodynamics, and in vitro influence on 5-fluorouracil cytotoxicity” (J Med Chem, 2013)
One block for each compound: values may come before it. Calls of active or inactive are those of the source. The rule behind the calls is not given here.

Assays:
[1] = target: T1, Uridine phosphorylase 1 (Homo sapiens, UniProt Q16831); test: Inhibition of human recombinant UP1 expressed in Escherichia coli Rosetta (DE3) using URD and inorganic phosphate as substrate at 1 uM after 60 seconds by spectrophotometric analysis relative to control
Summary of the method: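 Assay mix: 100 mM Tris pH 7.4, 100 nM recombinant hUP1, uridine 50 μM and Pi 2 mM (their Km values), inhibitor 1 μM final. Run 60 s at 37 °C under initial-rate conditions, following A280 decrease as uridine converts to uracil. Percent inhibition relative to uninhibited activity; DMSO control at up to 1% final.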
Target sequence in this assay (Q16831 whole entry, looked up): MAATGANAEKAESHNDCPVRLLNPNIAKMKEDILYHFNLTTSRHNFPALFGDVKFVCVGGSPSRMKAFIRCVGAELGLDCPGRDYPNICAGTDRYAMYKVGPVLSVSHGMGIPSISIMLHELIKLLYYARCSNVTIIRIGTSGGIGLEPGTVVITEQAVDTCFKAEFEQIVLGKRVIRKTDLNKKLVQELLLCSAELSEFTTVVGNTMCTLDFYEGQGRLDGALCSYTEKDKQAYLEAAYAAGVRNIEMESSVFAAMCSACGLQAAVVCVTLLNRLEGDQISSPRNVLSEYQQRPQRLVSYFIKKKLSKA

[2] = test system: SW-620; test: Potentiation of 5-FU-induced cytotoxicity against human SW620 cells assessed as reduction in compound IC50 at 30 uM after 72 hrs by MTT assay relative to control; assay type: functional
Summary of the method: (§1)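 5-FU concentration–response over 72 h (HaCat 0.25–20 μM; HT-29 0.25–50 μM; SW-620 0.5–150 μM), with or without 30 μM inhibitor. Seeding and adhesion as for the viability assay. MTT read-out at 495 nm; 5-FU IC50 from semilog curves by nonlinear regression. Three independent experiments in quadruplicate; one-way ANOVA with Bonferroni test.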

[3] = test system: HaCaT; test: Effect on 5-FU-induced cytotoxicity against human HaCaT cells at 30 uM after 72 hrs by MTT assay; assay type: cell-based; summary of the method: as §1
[4] = test system: SW-620; test: Cytotoxicity against human SW620 cells at 1 to 100 uM after 72 hrs by MTT assay; assay type: functional, cell-based
Summary of the method: (§2)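 Cells seeded at 7 × 10³ per well, allowed to adhere 48 h (HaCat) or 24 h (HT-29, SW-620). Exposed 72 h to 1–100 μM compound, 37 °C, 5% CO2. MTT 10% (v/v) for 3 h; formazan dissolved in DMSO and read at 495 nm. Viability relative to untreated cells; controls of medium and 1% DMSO. Mean ± SEM of three experiments in quadruplicate.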

[5] = test system: HT-29; test: Cytotoxicity against human HT-29 cells at 1 to 100 uM after 72 hrs by MTT assay; assay type: functional, cell-based; summary of the method: as §2
[6] = test system: HaCaT; test: Cytotoxicity against human HaCaT cells at 1 to 100 uM after 72 hrs by MTT assay; assay type: cell-based; summary of the method: as §2
[7] = target: T2, Thymidine phosphorylase (Homo sapiens, UniProt P19971); test: Inhibition of human thymidine phosphorylase
T2 sequence (P19971 whole entry): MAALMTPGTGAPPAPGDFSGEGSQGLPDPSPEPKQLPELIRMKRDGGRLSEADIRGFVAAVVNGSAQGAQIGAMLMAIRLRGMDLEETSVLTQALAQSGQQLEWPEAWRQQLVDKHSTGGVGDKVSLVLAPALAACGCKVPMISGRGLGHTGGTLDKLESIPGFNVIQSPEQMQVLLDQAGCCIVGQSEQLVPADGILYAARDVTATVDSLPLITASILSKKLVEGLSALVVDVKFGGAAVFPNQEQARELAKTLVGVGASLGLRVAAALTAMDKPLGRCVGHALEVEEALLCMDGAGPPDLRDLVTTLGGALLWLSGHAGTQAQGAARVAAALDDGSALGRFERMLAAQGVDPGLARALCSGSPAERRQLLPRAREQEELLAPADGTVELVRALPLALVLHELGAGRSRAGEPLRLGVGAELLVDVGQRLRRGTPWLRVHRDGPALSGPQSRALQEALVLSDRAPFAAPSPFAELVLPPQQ

[8] = target: T1, Uridine phosphorylase 1; test: Uncompetitive inhibition of human recombinant UP1 expressed in Escherichia coli Rosetta (DE3) using inorganic phosphate as substrate by Lineweaver-Burk plot analysis
Summary of the method: (§3)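 Pi varied 0.1–12 mM with uridine fixed at 50 μM. Four inhibitor levels (0.1–5 μM), 100 nM enzyme, 100 mM Tris pH 7.4, 37 °C. Initial rates read as decreasing A280. Kis from slopes and Kii from intercepts of Lineweaver–Burk plots; inhibition mode from line patterns. Duplicates.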
Target sequence in this assay (Q16831 whole entry, looked up): as the sequence (Q16831 whole entry, looked up) above

[9] = target: T1, Uridine phosphorylase 1; test: Competitive inhibition of human recombinant UP1 expressed in Escherichia coli Rosetta (DE3) using URD as substrate by Lineweaver-Burk plot analysis
Summary of the method: (§4)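 Uridine varied 20–600 μM with Pi fixed at 2 mM. Four inhibitor levels from 0.1 to 5 μM, 100 nM hUP1, 100 mM Tris pH 7.4, 37 °C. Uracil formation followed as the fall in A280 under initial-rate conditions. Kis from slopes and Kii from intercepts of Lineweaver–Burk plots; mode taken from line patterns. Duplicate measurements.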
Target sequence in this assay (Q16831 whole entry, looked up): as the sequence (Q16831 whole entry, looked up) above

[10] = target: T1, Uridine phosphorylase 1; test: Time dependent inhibition of human recombinant UP1 expressed in Escherichia coli Rosetta (DE3) using URD and inorganic phosphate as substrate at 1 uM by spectrophotometric analysis
Summary of the method: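 Enzyme (100 nM) preincubated with 1 μM inhibitor (final), then added to the standard reaction mix (Tris pH 7.4, 50 μM uridine, 2 mM Pi, 37 °C) at times up to 30 min. Change in initial velocity followed by A280 and percent inhibition calculated.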
Target sequence in this assay (Q16831 whole entry, looked up): as the sequence (Q16831 whole entry, looked up) above

[11] = test system: HT-29; test: Protection against 5-FU-induced cytotoxicity against human HT-29 cells assessed as increase in compound IC50 at 30 uM after 72 hrs by MTT assay relative to control
[12] = target: T1, Uridine phosphorylase 1; test: Binding affinity to human recombinant UP1-R1P binary complex expressed in Escherichia coli Rosetta (DE3) at 50 uM R1P by isothermal titration calorimetric analysis
Summary of the method: (§5)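 ITC at 310.15 K (37 °C): 56 μM hUP1 in 50 mM Tris HCl pH 7.4, alone or as binary complex with 10 mM Pi or R1P (50–200 μM, final). One 0.5 μL injection (discarded), then 26 injections of 1.5 μL ligand. Dilution heats subtracted. Fit to one-set-of-sites model for ΔH°, Keq and n; ΔG° and ΔS° calculated.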
Target sequence in this assay (Q16831 whole entry): as the sequence (Q16831 whole entry, looked up) above

[13] = test system: HT-29; test: Potentiation of 5-FU-induced cytotoxicity against human HT-29 cells assessed as reduction in compound IC50 at 30 uM after 72 hrs by MTT assay relative to control; assay type: functional; summary of the method: as §1
[14] = target: T1, Uridine phosphorylase 1; test: Non-competitive inhibition of human recombinant UP1 expressed in Escherichia coli Rosetta (DE3) using URD as substrate assessed as equilibrium dissociation constant for enzyme-substrate-inhibitor complex by Lineweaver-Burk plot analysis; summary of the method: as §4
Target sequence in this assay (Q16831 whole entry, looked up): as the sequence (Q16831 whole entry, looked up) above

[15] = target: T1, Uridine phosphorylase 1; test: Non-competitive inhibition of human recombinant UP1 expressed in Escherichia coli Rosetta (DE3) using URD as substrate assessed as equilibrium dissociation constant for enzyme-inhibitor complex by Lineweaver-Burk plot analysis; summary of the method: as §4
Target sequence in this assay (Q16831 whole entry, looked up): as the sequence (Q16831 whole entry, looked up) above

[16] = Half life in mouse plasma; assay type: ADME, cell-free
[17] = target: T1, Uridine phosphorylase 1; test: Induction of uridine phosphorylase-mediated drug metabolism in human liver
[18] = target: T1, Uridine phosphorylase 1; test: Non-competitive inhibition of human recombinant UP1 expressed in Escherichia coli Rosetta (DE3) using inorganic phosphate as substrate assessed as equilibrium dissociation constant for enzyme-substrate-inhibitor complex by Lineweaver-Burk plot analysis; summary of the method: as §3
[19] = target: T1, Uridine phosphorylase 1; test: Non-competitive inhibition of human recombinant UP1 expressed in Escherichia coli Rosetta (DE3) using inorganic phosphate as substrate assessed as equilibrium dissociation constant for enzyme-inhibitor complex by Lineweaver-Burk plot analysis; summary of the method: as §3
[20] = Inhibition of mouse UPase by Dixon plot analysis
[21] = target: T1, Uridine phosphorylase 1; test: Binding affinity to human recombinant UP1 expressed in Escherichia coli Rosetta (DE3) by isothermal titration calorimetric analysis; summary of the method: as §5
Target sequence in this assay (Q16831 whole entry): as the sequence (Q16831 whole entry, looked up) above

Structure (SMILES): Cc1cc(O)[nH]c(=O)c1C
inhibition [1]: 9.5%

Structure (SMILES): CCCc1cc(O)[nH]c(=O)c1C#N
inhibition [1]: 16%

Structure (SMILES): Cc1ccc(O)[nH]c1=O
inhibition [1]: 12%

Structure (SMILES): CCc1cc(O)[nH]c(=O)c1C#N
inhibition [1]: 25%

Structure (SMILES): O=c1[nH]cc(CNCCO)c(=O)[nH]1
inhibition [1]: 2%

Structure (SMILES): Cc1cc(O)[nH]c(=O)c1
inhibition [1]: 16%

Structure (SMILES): O=c1cccc(O)[nH]1
inhibition [1]: 38%

Structure (SMILES): N#Cc1c(Cc2ccccc2)cc(O)[nH]c1=O
inhibition [1]: 2%

Structure (SMILES): CC(C)c1cc(O)[nH]c(=O)c1C#N
inhibition [1]: 31%

Structure (SMILES): O=c1ccn([C@@H]2O[C@H](CO)[C@@H](O)[C@H]2O)c(=O)[nH]1 [URIDINE]
half-life [16]: 2 min
metabolised [17]: > 80%

Structure (SMILES): N#Cc1ccc(O)[nH]c1=O
IC50 [7]: > 100 µM
Kii [18]: 666 nM
Kis [19]: 565 nM
Kii [14]: 2550 nM
inhibition [10]: inactive
inhibition [1]: 67%
Kis [15]: 2610 nM

Structure (SMILES): N#Cc1c(-c2ccccc2)cc(O)[nH]c1=O
inhibition [1]: 42%

Structure (SMILES): O=c1[nH]c(=O)n(COCCO)cc1Cc1ccccc1
Ki [20]: 0.1 µM
Activity [13]: inactive
Activity [3]: Non-toxic
Kd [21]: 1.2 µM
Kii [18]: 317 nM
Kis [19]: 547 nM
Kis [9]: 130 nM

Now from value to compound, other results behind:

IC50 [7]: > 100 µM
Kii [8]: 127 nM
Kis [9]: 68 nM
inhibition [10]: inactive
inhibition [1]: 80%
Structure (SMILES): Cc1c(CNCCO)c(O)[nH]c(=O)c1C#N
fold change (FC) [2]: 6
Activity [3]: Non-toxic
Activity [4]: inactive
Activity [5]: inactive
Activity [6]: Non-toxic
fold change (FC) [11]: 9

inhibition [1]: 51%
Structure (SMILES): Cc1c(CN2CCOCC2)c(O)[nH]c(=O)c1C#N

Kd [12]: 7 µM
IC50 [7]: > 100 µM
Kii [8]: 98 nM
Kis [9]: 94 nM
inhibition [10]: inactive
inhibition [1]: 82%
Structure (SMILES): Cc1c(CNC(CO)CO)c(O)[nH]c(=O)c1C#N

inhibition [1]: 49%
Structure (SMILES): Cc1c(CN2CCCCC2)c(O)[nH]c(=O)c1C#N

inhibition [1]: 12%
Structure (SMILES): Cc1c(-c2ccccc2)c(O)[nH]c(=O)c1C#N

inhibition [1]: 25%
Structure (SMILES): CCN(CC)Cc1c(O)[nH]c(=O)c(C#N)c1C

IC50 [7]: > 100 µM
Kii [8]: 182 nM
Kis [9]: 109 nM
inhibition [10]: inactive
inhibition [1]: 78%
Structure (SMILES): Cc1c(CNCC(O)CO)c(O)[nH]c(=O)c1C#N (stereo not given)

IC50 [7]: > 100 µM
Kii [8]: 107 nM
Kis [9]: 99 nM
inhibition [10]: inactive
inhibition [1]: 81%
Structure (SMILES): Cc1c(CN(C)C)c(O)[nH]c(=O)c1C#N

IC50 [7]: > 100 µM
Kii [8]: 332 nM
Kii [14]: 635 nM
inhibition [10]: inactive
inhibition [1]: 70%
Kis [15]: 375 nM
Structure (SMILES): Cc1cc(O)[nH]c(=O)c1C#N
fold change (FC) [2]: 12
Activity [13]: inactive
Activity [3]: Non-toxic
Activity [4]: inactive
Activity [5]: inactive
Activity [6]: Non-toxic

inhibition [1]: 43%
Structure (SMILES): Cc1c(Cc2ccccc2)c(O)[nH]c(=O)c1C#N
